Measured values reported in ChEMBL document CHEMBL3046382, “Synthesis and insecticidal activities and SAR studies of novel benzoheterocyclic diacylhydrazine derivatives” (2009).

Legend:
Assay type in all cases: functional
[1] = tested on: Mythimna separata; assay: Stomach toxicity in fourth-instar Mythimna separata(Oriental armyworm) larvae in compound treated corn leaves assessed as mortality at 200 mg/kg measured after 4 days; settings: 96 h
[2] = tested on: Culicidae; assay: Toxicity against fourth-instar larvae of Culex pipiens pallens assessed as mortality at 0.5 mg/kg measured after 7 to 10 days
Summary of the method: (§1)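 For each concentration, 1 mL of dilution was added to 99 mL water and 20 fourth-instar larvae introduced. Percentage mortality assessed 7–10 days after treatment.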

[3] = tested on: Culicidae; assay: Toxicity against fourth-instar larvae of Culex pipiens pallens assessed as mortality at 2 mg/kg measured after 7 to 10 days; summary of the method: as §1
[4] = tested on: Culicidae; assay: Toxicity against fourth-instar larvae of Culex pipiens pallens assessed as mortality at 1 mg/kg measured after 7 to 10 days; summary of the method: as §1
[5] = tested on: Mythimna separata; assay: Stomach toxicity in fourth-instar Mythimna separata (Oriental armyworm) larvae in compound treated corn leaves assessed as mortality at 100 mg/kg measured after 4 days; settings: 96 h
[6] = tested on: Mythimna separata; assay: Stomach toxicity in fourth-instar Mythimna separata (Oriental armyworm) larvae in compound treated corn leaves assessed as mortality at 10 mg/kg measured after 4 days; settings: 96 h
[7] = tested on: Mythimna separata; assay: Stomach toxicity in fourth-instar Mythimna separata (Oriental armyworm) larvae in compound treated corn leaves assessed as mortality at 50 mg/kg measured after 4 days; settings: 96 h
[8] = tested on: Mythimna separata; assay: Stomach toxicity in fourth-instar Mythimna separata (Oriental armyworm) larvae in compound treated corn leaves assessed as mortality at 25 mg/kg measured after 4 days; settings: 96 h
[9] = tested on: Mythimna separata; assay: Stomach toxicity in fourth-instar Mythimna separata (Oriental armyworm) larvae in compound treated corn leaves assessed as mortality at 5 mg/kg measured after 4 days; settings: 96 h
[10] = tested on: Mythimna separata; assay: Stomach toxicity in fourth-instar Mythimna separata (Oriental armyworm) larvae in compound treated corn leaves assessed as mortality at 2.5 mg/kg measured after 4 days; settings: 96 h

SMILES | mortality at 200 mg/kg [1] | mortality at 0.5 mg/kg [2] | mortality at 2 mg/kg [3] | mortality at 1 mg/kg [4] | mortality at 100 mg/kg [5] | mortality at 10 mg/kg [6] | mortality at 50 mg/kg [7] | mortality at 25 mg/kg [8] | mortality at 5 mg/kg [9] | mortality at 2.5 mg/kg [10]
Cc1c(C(=O)NN(C(=O)c2cc([N+](=O)[O-])cc([N+](=O)[O-])c2)C(C)(C)C)ccc2c1CC(C)O2 (stereo not given) | 20% | 10% | 30% | 20% | 0% |  |  |  |  | 
Cc1c(C(=O)NN(C(=O)c2ccc(Cl)cc2)C(C)(C)C)ccc2c1CC(C)O2 (stereo not given) | 100% |  | 0% | 0% | 100% | 0% | 100% | 90% |  | 
Cc1cccc(C(=O)N(NC(=O)c2ccc3c(c2C)CC(C)O3)C(C)(C)C)c1 (stereo not given) | 100% |  | 0% | 0% | 100% | 100% | 100% | 100% | 15% | 0%
Cc1c(C(=O)NN(C(=O)c2ccc(Cl)cc2Cl)C(C)(C)C)ccc2c1CC(C)O2 (stereo not given) | 100% |  | 0% | 0% | 100% | 0% | 100% | 90% |  | 
Cc1c(C(=O)NN(C(=O)c2ccccc2)C(C)(C)C)ccc2c1CC(C)(C)O2 | 40% | 10% | 50% | 30% | 10% |  | 0% |  |  | 
Cc1c(C(=O)NN(C(=O)c2ccccc2[N+](=O)[O-])C(C)(C)C)ccc2c1CC(C)(C)O2 | 50% | 10% | 40% | 20% | 0% |  |  |  |  | 
Cc1c(C(=O)NN(C(=O)c2cccc([N+](=O)[O-])c2)C(C)(C)C)ccc2c1CC(C)(C)O2 | 10% | 10% | 30% | 20% | 0% |  |  |  |  | 
Cc1c(C(=O)NN(C(=O)c2ccc([N+](=O)[O-])cc2)C(C)(C)C)ccc2c1CC(C)(C)O2 | 10% |  | 20% | 0% | 0% |  |  |  |  | 
Cc1c(C(=O)NN(C(=O)c2ccccc2Cl)C(C)(C)C)ccc2c1CC(C)(C)O2 | 60% | 0% | 70% | 20% | 0% |  |  |  |  | 
Cc1c(C(=O)NN(C(=O)c2cccc(Cl)c2)C(C)(C)C)ccc2c1CC(C)(C)O2 | 80% |  | 10% | 0% | 10% |  | 0% |  |  | 
Cc1c(C(=O)NN(C(=O)c2ccc(Cl)cc2)C(C)(C)C)ccc2c1CC(C)(C)O2 | 90% | 0% | 60% | 10% | 10% |  | 0% |  |  | 
COc1ccccc1C(=O)N(NC(=O)c1ccc2c(c1C)CC(C)(C)O2)C(C)(C)C | 0% | 0% | 20% | 10% | 0% |  |  |  |  | 
COc1cccc(C(=O)N(NC(=O)c2ccc3c(c2C)CC(C)(C)O3)C(C)(C)C)c1 | 100% | 10% | 40% | 30% | 30% |  | 20% | 0% |  | 
COc1ccc(C(=O)N(NC(=O)c2ccc3c(c2C)CC(C)(C)O3)C(C)(C)C)cc1 | 60% |  | 10% | 0% | 0% |  |  |  |  | 
Cc1cccc(C(=O)N(NC(=O)c2ccc3c(c2C)CC(C)(C)O3)C(C)(C)C)c1 | 100% | 10% | 50% | 10% | 90% |  | 30% | 0% |  | 
Cc1cc(C)cc(C(=O)N(NC(=O)c2ccc3c(c2C)CC(C)(C)O3)C(C)(C)C)c1 | 100% |  | 70% | 0% | 100% | 0% | 90% | 20% |  | 
Cc1c(C(=O)NN(C(=O)c2cc([N+](=O)[O-])cc([N+](=O)[O-])c2)C(C)(C)C)ccc2c1CC(C)(C)O2 | 40% | 10% | 30% | 20% | 0% |  |  |  |  | 
Cc1c(C(=O)NN(C(=O)c2cc(Cl)cc(Cl)c2)C(C)(C)C)ccc2c1CC(C)(C)O2 | 60% | 10% | 30% | 20% | 0% |  |  |  |  | 
Cc1c(C(=O)NN(C(=O)c2ccc(Cl)cc2Cl)C(C)(C)C)ccc2c1CC(C)(C)O2 | 90% |  | 50% | 0% | 10% |  | 0% |  |  | 
Cc1c(C(=O)NN(C(=O)c2ccccc2)C(C)(C)C)ccc2c1CC(C)O2 (stereo not given) | 100% |  | 0% | 0% | 100% | 0% | 90% | 80% |  | 
Cc1c(C(=O)NN(C(=O)c2ccccc2[N+](=O)[O-])C(C)(C)C)ccc2c1CC(C)O2 (stereo not given) | 100% | 0% | 30% | 20% | 100% | 0% | 60% | 20% |  | 
Cc1c(C(=O)NN(C(=O)c2cccc([N+](=O)[O-])c2)C(C)(C)C)ccc2c1CC(C)O2 (stereo not given) | 20% | 0% | 20% | 10% | 0% |  |  |  |  | 
Cc1c(C(=O)NN(C(=O)c2ccc([N+](=O)[O-])cc2)C(C)(C)C)ccc2c1CC(C)O2 (stereo not given) | 60% |  | 40% | 0% | 0% |  |  |  |  | 
Cc1c(C(=O)NN(C(=O)c2ccccc2Cl)C(C)(C)C)ccc2c1CC(C)O2 (stereo not given) | 100% | 10% | 30% | 20% | 100% | 0% | 100% | 40% |  | 
Cc1c(C(=O)NN(C(=O)c2cccc(Cl)c2)C(C)(C)C)ccc2c1CC(C)O2 (stereo not given) | 100% | 10% | 60% | 20% | 100% | 10% | 80% | 30% | 0% | 
